What was measured:
[1] = Inhibition of HCV NS3/4A protease expressed Escherichia coli after 1 hr by time-resolved fluorescence assay; set-up: species or system Hepacivirus hominis
Outline: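 Binding assay against genotype 1b HCV NS3/4A protease, read by time-resolved fluorescence; potency expressed as Ki.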

Hepatitis C virus [2] = experiment: Antiviral activity against HCV1b con1 infected in human HuH7 cells assessed as inhibition of viral replication after 24 hrs in presence of 50% normal human serum; assay type: functional, organism-based, Hepacivirus hominis; details: Con1, Huh-7, 24 h
Outline: (§1)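 Cell-based HCV replicon assay giving IC50. Genotype 1b replicon run with 10% fetal bovine serum or with 50% normal human serum. Genotype 2a replicon run with 10% FBS.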

Hepatitis C virus [3] = experiment: Antiviral activity against HCV1b con1 infected in human HuH7 cells assessed as inhibition of viral replication after 24 hrs in presence of 10% fetal bovine serum; assay type: functional, organism-based, Hepacivirus hominis; details: Con1, Huh-7, 24 h; outline: as §1
[4] = AUC in Sprague-Dawley rat plasma at 5 mg/kg, po after 4 hrs; assay type: ADME, organism-based; set-up: time < 4 hr, dose 5 mg/kg, route oral
Outline: (§2)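 Rat PK screen: 5 mg/kg given orally in PEG400, n = 2; plasma AUC calculated from a 4 h experiment, and liver concentration measured at 4 h after dosing.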

[5] = Drug level in Sprague-Dawley rat liver at 5 mg/kg, po after 4 hrs; assay type: ADME, organism-based; set-up: dose 5 mg/kg, route oral; details: read-out: Drug uptake; outline: as §2

| IC50 (Hepatitis C virus [3]) [nM] | AUC at 4 h [4] [µM·h] | concentration at 4 h [5] [µM] | SMILES | Ki [1] [nM] | IC50 (Hepatitis C virus [2]) [nM] |
| --- | --- | --- | --- | --- | --- |
| – | – | – | C=C[C@@H]1C[C@]1(NC(=O)[C@@H]1C[C@@H]2CN1C(=O)[C@H](c1ccccc1)NC(=O)OCCCCCc1ccc3ccnc(c3c1)O2)C(=O)NS(=O)(=O)C1CC1 | 1 | – |
| 4.5 | 0.36 | 18.6 | C=C[C@@H]1C[C@]1(NC(=O)[C@@H]1C[C@@H]2CN1C(=O)[C@H](C(C)(C)C)NC(=O)OCCC/C=C/c1ccc3ccnc(c3c1)O2)C(=O)NS(=O)(=O)C1CC1 | 0.04 | 14 |
| 5 | 0.15 | 4.5 | C=C[C@@H]1C[C@]1(NC(=O)[C@@H]1C[C@@H]2CN1C(=O)[C@H](C1Cc3ccccc3C1)NC(=O)OCCC/C=C/c1ccc3ccnc(c3c1)O2)C(=O)NS(=O)(=O)C1CC1 | 0.07 | 20 |
| 8.7 | 0.27 | – | C=C[C@@H]1C[C@]1(NC(=O)[C@@H]1C[C@@H]2CN1C(=O)[C@H](C(C)(C)C)NC(=O)OCCCCCc1ccc3ccnc(c3c1)O2)C(=O)NS(=O)(=O)C1CC1 | 0.18 | 46 |
| 4.5 | 3.1 | 29.8 | C=C[C@@H]1C[C@]1(NC(=O)[C@@H]1C[C@@H]2CN1C(=O)[C@H](C1CCCCC1)NC(=O)OCCCCCc1ccc3ccnc(c3c1)O2)C(=O)NS(=O)(=O)C1CC1 | 0.15 | 181 |
| 50 | 1.6 | 8.8 | C=C[C@@H]1C[C@]1(NC(=O)[C@@H]1C[C@@H]2CN1C(=O)[C@H](C(C)(C)C)NC(=O)OCCCCCc1cc(OC(F)(F)F)c3ccnc(c3c1)O2)C(=O)NS(=O)(=O)C1CC1 | 0.75 | 4400 |
| 2.3 | 1.4 | 24.5 | C=C[C@@H]1C[C@]1(NC(=O)[C@@H]1C[C@@H]2CN1C(=O)[C@H](C(C)(C)C)NC(=O)OCCCCCc1cc(I)c3ccnc(c3c1)O2)C(=O)NS(=O)(=O)C1CC1 | 0.03 | 56 |
| 7 | – | – | C=C[C@@H]1C[C@]1(NC(=O)[C@@H]1C[C@@H]2CN1C(=O)[C@H](C1CCC1)NC(=O)OCCCCCc1ccc3ccnc(c3c1)O2)C(=O)NS(=O)(=O)C1CC1 | 0.18 | 130 |
| 2 | 1.8 | 12.6 | C=C[C@@H]1C[C@]1(NC(=O)[C@@H]1C[C@@H]2CN1C(=O)[C@H](C(C)(C)C)NC(=O)OCCCCCc1cc(SC)c3ccnc(c3c1)O2)C(=O)NS(=O)(=O)C1CC1 | 0.03 | 34 |
| 3 | 0.43 | 10 | C=C[C@@H]1C[C@]1(NC(=O)[C@@H]1C[C@@H]2CN1C(=O)[C@H](Cc1ccccc1)NC(=O)OCCC/C=C/c1ccc3ccnc(c3c1)O2)C(=O)NS(=O)(=O)C1CC1 | 0.65 | – |
| 21 | – | – | C=C[C@@H]1C[C@]1(NC(=O)[C@@H]1C[C@@H]2CN1C(=O)[C@H](C(C)(C)C)NC(=O)OCCCCCc1cc(C(F)(F)F)c3ccnc(c3c1)O2)C(=O)NS(=O)(=O)C1CC1 | 0.25 | 410 |
| 9 | 0.5 | < 0.2 | C=C[C@@H]1C[C@]1(NC(=O)[C@@H]1C[C@@H]2CN1C(=O)[C@H](C1CCOCC1)NC(=O)OCCC/C=C/c1ccc3ccnc(c3c1)O2)C(=O)NS(=O)(=O)C1CC1 | 0.07 | 20 |
| 280 | – | – | C=C[C@@H]1C[C@]1(NC(=O)[C@@H]1C[C@@H]2CN1C(=O)[C@H](C(C)(C)C)NC(=O)OCCCCCc1cc(S(C)(=O)=O)c3ccnc(c3c1)O2)C(=O)NS(=O)(=O)C1CC1 | 0.11 | > 1000 |
| 20 | 0.07 | 0.4 | C=C[C@@H]1C[C@]1(NC(=O)[C@@H]1C[C@@H]2CN1C(=O)[C@H](c1c[nH]c3ccccc13)NC(=O)OCCC/C=C/c1ccc3ccnc(c3c1)O2)C(=O)NS(=O)(=O)C1CC1 | 2 | – |

From ChEMBL document CHEMBL1671838, “Discovery of MK-1220: A Macrocyclic Inhibitor of Hepatitis C Virus NS3/4A Protease with Improved Preclinical Plasma Exposure” (ACS Med Chem Lett, 2011)
